The source made the active and inactive calls. No cut-off for these calls is given here.
Key:
Neisseria meningitidis [1] = assay: Inhibition of Neisseria meningitidis alpha-1,4-galactosyltransferase at 0.1 to 100 uM using lactose as substrate preincubated with compoundfollowed by substrate/UDP-Gal addition measured after 20 min by malachite green dye-based assay
How it was run: (§1)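 Enzyme (DTT-activated) with MnCl2 5 mM, CIP 10 U/mL, lysozyme 1 mg/mL, 0.01% Triton, 13 mM HEPES pH 7.0 and inhibitor in DMSO (10% final) pre-incubated 10 min at 30 °C before UDP-Gal (28 µM) plus lactose (2 mM) added; 20 min at 30 °C; UDP read by malachite green at 620 nm versus UDP standard curve, background-corrected; triplicate.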

Neisseria meningitidis [2] = assay: Inhibition of Neisseria meningitidis alpha-1,4-galactosyltransferase assessed as consumption of donor UDP-Gal by measuring turnover rate at 0.1 to 100 uM using lactose as substrate in presence of UDP-Gal measured after 20 min by malachite green dye-based assay relative to total amount of UDP-Gal used
How it was run: (§2)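 No pre-incubation: DTT-activated LgtC with MnCl2 5 mM, CIP 10 U/mL, egg-white lysozyme 1 mg/mL, 0.01% Triton, 13 mM HEPES pH 7.0, lactose 2 mM, inhibitor in DMSO (10% final); started with UDP-Gal 28 µM, 20 min at 30 °C, 20-50% donor turnover. Malachite green read at 620 nm against a UDP calibration curve, background without acceptor subtracted, % of assay window; triplicate minimum; IC50 from sigmoidal fit.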

Neisseria meningitidis [3] = assay: (§3) Inhibition of Neisseria meningitidis alpha-1,4-galactosyltransferase assessed as consumption of donor UDP-Gal by measuring turnover rate at 0.1 to 100 uM using lactose as substrate preincubated for 10 mins with UDP-Gal followed by lactose addition measured after 20 mins by malachite green dye-based assay relative to total amount of UDP-Gal used
How it was run: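 LgtC pre-incubated 10 min at 30 °C with inhibitor (DMSO, 10% final) and UDP-Gal 28 µM in 13 mM HEPES pH 7.0 with MnCl2 5 mM, CIP 10 U/mL, lysozyme 1 mg/mL, 0.01% Triton; lactose 2 mM then added, 20 min at 30 °C; malachite green absorbance at 620 nm converted via UDP calibration; triplicate.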

Neisseria meningitidis [4] = assay: as §3, with “mins” for “mins with UDP-Gal”, “by substrate and UDP-Gal” for “by lactose”, “total” for “total amount of”; how it was run: as §1
Neisseria meningitidis [5] = assay: as §3, with “preincubated with lactose” for “preincubated”, “mins” for “mins with UDP-Gal”, “by UDP-Gal” for “by lactose”, “total” for “total amount of”
How it was run: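 Pre-incubation 10 min at 30 °C of activated LgtC, inhibitor (10% DMSO final) and lactose 2 mM in 13 mM HEPES pH 7.0 with MnCl2 5 mM, CIP 10 U/mL, lysozyme 1 mg/mL, 0.01% Triton; reaction started with UDP-Gal 28 µM, 20 min at 30 °C; malachite green readout at 620 nm against UDP standards; triplicate.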

Neisseria meningitidis [6] = assay: (§4) Inhibition of Neisseria meningitidis alpha-1,4-galactosyltransferase assessed as as consumption of donor UDP-Gal by measuring turnover rate at 0.1 to 50 uM using lactose as substrate preincubated for 20 mins followed by lactose and UDP-Gal addition measured after 20 mins by malachite green dye-based assay relative to total UDP-Gal used
[7] = Inhibition of Neisseria meningitidis alpha-1,4-galactosyltransferase assessed as enzyme activity using lactose as substrate in presence of UDP-Gal measured after 20 min by malachite green dye-based assay; how it was run: as §2
[8] = Inhibition of Neisseria meningitidis alpha-1,4-galactosyltransferase assessed as enzyme activity using lactose as substrate preincubated for 5 mins followed by lactose and UDP-Gal addition measured after 20 mins by malachite green dye-based assay
[9] = Inhibition of Neisseria meningitidis alpha-1,4-galactosyltransferase assessed as enzyme activity using lactose as substrate preincubated for 10 mins followed by lactose and UDP-Gal addition measured after 20 mins by malachite green dye-based assay; how it was run: as §1
[10] = Inhibition of Neisseria meningitidis alpha-1,4-galactosyltransferase assessed as enzyme activity using lactose as substrate preincubated for 20 mins followed by lactose and UDP-Gal addition measured after 20 mins by malachite green dye-based assay
[11] = Inhibition of Neisseria meningitidis alpha-1,4-galactosyltransferase assessed as enzyme activity using lactose as substrate preincubated for 30 mins followed by lactose and UDP-Gal addition measured after 20 mins by malachite green dye-based assay
[12] = Inhibition of Neisseria meningitidis alpha-1,4-galactosyltransferase assessed as enzyme activity using lactose as substrate preincubated for 60 mins followed by lactose and UDP-Gal addition measured after 20 mins by malachite green dye-based assay
[13] = Inhibition of Neisseria meningitidis alpha-1,4-galactosyltransferase assessed as enzyme activity using lactose as substrate preincubated for 180 mins followed by lactose and UDP-Gal addition measured after 20 mins by malachite green dye-based assay
Neisseria meningitidis [14] = assay: Binding affinity to Neisseria meningitidis alpha-1,4-galactosyltransferase assessed as covalent adduct formation at 50 uM by mass spectrometric analysis; details: TDE = time-dependent effect
How it was run: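 LgtC stock without DTT activation, diluted in 13 mM HEPES pH 7.0, incubated with inhibitor (100 or 50 µM, added in DMSO; 10% final DMSO) for 20 min at 30 °C; samples injected directly for electrospray MS to detect protein-inhibitor adducts.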

Bos taurus = organism: Bos taurus; assay: Inhibition of bovine beta-1,4-galactosyltransferase at 0.1 to 50 uM using UDP as substrate after 20 mins by malachite green dye-based assay
[15] = (§5) Inhibition of Neisseria meningitidis alpha-1,4-galactosyltransferase assessed as enzyme activity using lactose as substrate preincubated for 0 to 30 mins measured after 20 mins in presence of UDP-Gal
Neisseria meningitidis [16] = assay: as §5
Neisseria meningitidis [17] = assay: Inhibition of Neisseria meningitidis alpha-1,4-galactosyltransferase assessed as rate constant for enzyme activity at 0.5 uM using lactose as substrate preincubated with substrate measured after 20 mins in presence of UDP-Gal
How it was run: (§6)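 Activity measured at a series of inhibitor concentrations (0.5-200 µM range overall) after pre-incubation with LgtC for 0, 5, 10, 20 and 30 min, using the pre-incubation protocols (lactose 2 mM, UDP-Gal 28 µM, 20 min at 30 °C, malachite green); % of DMSO control plotted semi-logarithmically versus pre-incubation time to give kobs; kobs versus concentration gave Ki and kinact; triplicate.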

Neisseria meningitidis [18] = assay: Inhibition of Neisseria meningitidis alpha-1,4-galactosyltransferase assessed as rate constant for enzyme activity at 4 uM using lactose as substrate preincubated with substrate measured after 20 mins in presence of UDP-Gal; how it was run: as §6
Neisseria meningitidis [19] = assay: Inhibition of Neisseria meningitidis alpha-1,4-galactosyltransferase assessed as rate constant for enzyme activity at 10 uM using lactose as substrate preincubated with substrate measured after 20 mins in presence of UDP-Gal; how it was run: as §6
Neisseria meningitidis [20] = assay: Inhibition of Neisseria meningitidis alpha-1,4-galactosyltransferase assessed as rate constant for enzyme activity at 25 uM using lactose as substrate preincubated with substrate measured after 20 mins in presence of UDP-Gal; how it was run: as §6
Neisseria meningitidis [21] = assay: Inhibition of Neisseria meningitidis alpha-1,4-galactosyltransferase assessed as rate constant for enzyme activity at 50 uM using lactose as substrate preincubated with substrate measured after 20 mins in presence of UDP-Gal; how it was run: as §6
Neisseria meningitidis [22] = assay: as §4, with “assessed” for “assessed as”, “100” for “50”

inhibition (Neisseria meningitidis [1])	inhibition (Neisseria meningitidis [2]) [%]	inhibition (Neisseria meningitidis [3]) [%]	inhibition (Neisseria meningitidis [4]) [%]	inhibition (Neisseria meningitidis [5]) [%]	IC50 [7] [µM]	IC50 [8] [µM]	IC50 [9] [µM]	IC50 [10] [µM]	IC50 [11] [µM]	IC50 [12] [µM]	IC50 [13] [µM]	inhibition (Bos taurus)	Ki [15] [µM]	Kinact (Neisseria meningitidis [16]) [min⁻¹]	K (Neisseria meningitidis [17]) [min⁻¹]	K (Neisseria meningitidis [18]) [min⁻¹]	K (Neisseria meningitidis [19]) [min⁻¹]	K (Neisseria meningitidis [20]) [min⁻¹]	K (Neisseria meningitidis [21]) [min⁻¹]	SMILES	also measured
inactive	30	30	25	23	> 50	24	15.8	6.5	3.1	3.1	5.5	inactive	4.4	0.0535	0.006	0.023	0.039	0.047	0.048	COc1ccc(/C=C2\C(=O)N(c3ccccc3)N=C2C(F)(F)F)cc1Br	inhibition (Neisseria meningitidis [6]): 32%; Activity (Neisseria meningitidis [14]): Tde
inactive	29	29	25 to 41	23	> 100	> 50	> 50	38	17.6	9	6	inactive	46.3	0.104	0.002	0.007	0.011	0.033	0.068	O=C1/C(=C\c2cccc(OCc3ccccc3)c2)C(C(F)(F)F)=NN1c1ccccc1	inhibition (Neisseria meningitidis [22]): 27%
